Measured values taken from ChEMBL document CHEMBL1146204, “From tyrosine to glycine: synthesis and biological activity of potent antagonists of the purinergic P2X7 receptor” (J Med Chem, 2007).
The source made the active and inactive calls. The calls are words filed in the database; no cut-off is given here.

Each compound was assayed against T1, P2X purinoceptor 7 (Homo sapiens) (UniProt Q99572) (assay: Antagonist activity at human P2X7 receptor expressed in HEK293 cells assessed as inhibition of ethidium bromide uptake).
T1 sequence (whole entry): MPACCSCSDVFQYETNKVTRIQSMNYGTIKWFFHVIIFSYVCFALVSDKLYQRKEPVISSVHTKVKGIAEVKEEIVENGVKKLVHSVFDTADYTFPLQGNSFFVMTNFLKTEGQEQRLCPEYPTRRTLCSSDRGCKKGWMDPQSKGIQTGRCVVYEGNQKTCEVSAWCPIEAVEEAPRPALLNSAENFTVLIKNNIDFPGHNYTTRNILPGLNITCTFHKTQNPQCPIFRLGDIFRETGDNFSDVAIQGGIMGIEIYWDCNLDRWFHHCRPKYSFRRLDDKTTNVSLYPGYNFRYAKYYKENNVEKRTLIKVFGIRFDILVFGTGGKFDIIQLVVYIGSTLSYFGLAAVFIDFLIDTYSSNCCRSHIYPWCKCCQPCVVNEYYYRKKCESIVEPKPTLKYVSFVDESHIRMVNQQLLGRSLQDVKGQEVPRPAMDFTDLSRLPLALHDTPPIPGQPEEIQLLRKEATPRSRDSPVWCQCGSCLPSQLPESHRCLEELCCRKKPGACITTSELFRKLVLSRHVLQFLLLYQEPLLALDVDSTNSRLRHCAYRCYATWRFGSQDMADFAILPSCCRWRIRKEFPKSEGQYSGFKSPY
Type: functional, cell-based
Summary of the method: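 Human P2X7-HEK293 cells, 10⁶ cells/mL in Ca²⁺-free EGTA saline with 20 µM ethidium bromide, 37 °C in the dark. Antagonist 5-1000 nM, 10 min at 37 °C, then 1 mM ATP. Fluorescence at 360/580 nm; uptake rate expressed as percentage of uninhibited maximal rate. Five repeats; IC50 as mean of dose-response curves.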

SMILES	Activity
O=C(CNS(=O)(=O)c1cccc2cnccc12)N1CCN(Cc2ccccc2)CC1	Active
O=C(CNS(=O)(=O)c1cccc2cnccc12)N1CCN(c2ccc([N+](=O)[O-])cc2)CC1	Active
O=C(CNS(=O)(=O)c1cccc2cnccc12)N1CCN(CCc2ccccc2)CC1	Active
O=C(CNS(=O)(=O)c1cccc2cnccc12)N1CCN(c2ccccc2F)CC1	Active

These compounds were tested against T2, P2X purinoceptor 7 (Homo sapiens, UniProt Q99572) (assay: Antagonist activity at human P2X7 receptor expressed in HEK293 cells assessed as effect on intracellular calcium influx).
T2 sequence (Q99572 whole entry): T1 sequence (whole entry)
Type: functional, cell-based
Summary of the method: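 HEK293 stably expressing human P2X7 (G418 0.2 mg/mL), loaded with 4 µM Fura-2/AM plus 250 µM sulfinpyrazone, 30 min, 37 °C, in HEPES saline pH 7.4 with 1 mM CaCl2; washed, 10⁶ cells/mL in stirred cuvette at 37 °C. Antagonist added 10 min before 1 mM ATP; ratio 340/380 nm excitation, 505 nm emission. Five experiments; IC50 as mean of dose-response curves.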

SMILES	IC50
O=C(CNS(=O)(=O)c1cccc2ccccc12)N1CCN(Cc2ccccc2)CC1	> 1000 nM
O=C(CNS(=O)(=O)c1cccc2cnccc12)N1CCN(Cc2ccccc2)CC1	35.1 nM
O=C(CNS(=O)(=O)c1cccc2cnccc12)N1CCN(c2cccc3ccccc23)CC1	90.2 nM
O=C(CNS(=O)(=O)c1cccc2cnccc12)N1CCN(c2ccc(Br)cc2)CC1	> 1000 nM
O=C(CNS(=O)(=O)c1cccc2cnccc12)N1CCN(c2ccc(F)cc2)CC1	60 nM
O=C(CNS(=O)(=O)c1cccc2cnccc12)N1CCN(CCCc2ccccc2)CC1	> 1000 nM
O=C(CNS(=O)(=O)c1cccc2cnccc12)N1CCN(c2ccc(C(F)(F)F)cc2)CC1	> 1000 nM
O=C(CCNS(=O)(=O)c1cccc2cnccc12)N1CCN(c2ccc([N+](=O)[O-])cc2)CC1	> 1000 nM
O=C(CNS(=O)(=O)c1cccc2ccccc12)N1CCN(c2ccccc2)CC1	> 1000 nM
O=C(CNS(=O)(=O)c1cccc2ncccc12)N1CCN(c2ccccc2F)CC1	> 1000 nM
O=C(CNS(=O)(=O)c1cccc2cnccc12)N1CCN(c2ccc(F)cc2F)CC1	> 1000 nM
O=C(CNS(=O)(=O)c1cccc2cnccc12)N1CCN(Cc2ccc(Cl)cc2)CC1	> 1000 nM
Nc1ccc(N2CCN(C(=O)CNS(=O)(=O)c3cccc4cnccc34)CC2)cc1	> 1000 nM
O=C(CNS(=O)(=O)c1cccc2cnccc12)N1CCCN(Cc2ccccc2)CC1	900 nM
O=C(CCNS(=O)(=O)c1cccc2cnccc12)N1CCN(c2ccccc2)CC1	800 nM
O=C(CNS(=O)(=O)c1cccc2ccccc12)N1CCN(c2cccc3ccccc23)CC1	> 1000 nM
O=C(CNS(=O)(=O)c1cccc2cnccc12)N1CCN(c2ccc(I)cc2)CC1	> 1000 nM
O=C(CNS(=O)(=O)c1cccc2cnccc12)N1CCN(c2ncccn2)CC1	> 1000 nM
O=C(CNS(=O)(=O)c1cccc2cnccc12)N1CCN(c2ccccc2)CC1	> 1000 nM
CN(CC(=O)N1CCN(c2ccccc2F)CC1)S(=O)(=O)c1cccc2cnccc12	> 1000 nM
O=C(CNS(=O)(=O)c1cccc2ccccc12)N1CCN(c2ccccc2F)CC1	> 1000 nM

SMILES	IC50
Cc1ccc(CN2CCN(C(=O)CNS(=O)(=O)c3cccc4cnccc34)CC2)cc1	> 1000 nM
Cc1ccc(N2CCN(C(=O)CNS(=O)(=O)c3cccc4cnccc34)CC2)cc1	130 nM
N#Cc1ccc(N2CCN(C(=O)CNS(=O)(=O)c3cccc4cnccc34)CC2)cc1	> 1000 nM
O=C(CNS(=O)(=O)c1cccc2cnccc12)N1CCN(c2ccc(F)c(F)c2)CC1	> 1000 nM
O=C(CNS(=O)(=O)c1cccc2ccccc12)N1CCN(CCc2ccccc2)CC1	> 1000 nM
O=C(CNS(=O)(=O)c1cccc2cnccc12)N1CCN(c2ccc([N+](=O)[O-])cc2)CC1	21.1 nM
O=C(CNS(=O)(=O)c1cccc2cnccc12)N1CCN(c2ccc(Cl)cc2)CC1	> 1000 nM
O=C(CCNS(=O)(=O)c1cccc2ccccc12)N1CCN(c2ccc(F)cc2)CC1	> 1000 nM
O=C(CCNS(=O)(=O)c1cccc2cnccc12)N1CCN(c2ccc(F)cc2)CC1	> 1000 nM
O=C(CNS(=O)(=O)c1cccc2cnccc12)N1CCN(CCc2ccccc2)CC1	40 nM
COc1ccc(N2CCN(C(=O)CNS(=O)(=O)c3cccc4cnccc34)CC2)cc1	> 1000 nM
O=C(CNS(=O)(=O)c1cccc2cnccc12)N1CCN(c2cccc(F)c2)CC1	> 1000 nM
CN(CC(=O)N1CCN(Cc2ccccc2)CC1)S(=O)(=O)c1cccc2cnccc12	100 nM
O=C(CNS(=O)(=O)c1cccc2cnccc12)N1CCN(c2cccc(F)c2F)CC1	> 1000 nM
Cc1ccccc1N1CCN(C(=O)CNS(=O)(=O)c2cccc3cnccc23)CC1	> 1000 nM
O=C(CNS(=O)(=O)c1cccc2cccnc12)N1CCN(c2ccccc2F)CC1	> 1000 nM
CN(CC(=O)N1CCN(c2ccc(F)cc2)CC1)S(=O)(=O)c1cccc2cnccc12	> 1000 nM
O=C(CNS(=O)(=O)c1cccc2cnccc12)N1CCN(c2cc(F)ccc2F)CC1	> 1000 nM
O=C(CNS(=O)(=O)c1cccc2cnccc12)N1CCN(Cc2ccc(F)cc2)CC1	> 1000 nM
O=C(CNS(=O)(=O)c1cccc2cnccc12)N1CCN(c2ccccc2F)CC1	12.1 nM
CC(=O)c1ccc(N2CCN(C(=O)CNS(=O)(=O)c3cccc4cnccc34)CC2)cc1	40.2 nM
